SENP8 block-1: SENP8 (human) protease inhibition. recombinant SENP8, Nedd8 substrate fluorescence. AID 602440. inhibition, % at 20 µM. Q96LD8. hit rate 0.64% among 360,000; in the data active = inhibition mostly above about 40%, no sharp cut-off; inactive = mostly below about 27%
HSP90 refold inh: HSP90 refolding inhibition in rabbit reticulocyte lysate. inhibition, % at 5.6 µM. luciferase refolding luminescence, 3 h. hit rate 0.91% among 290,000;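 active = inhibition above the screen-wide mean plus 3 SD, computed separately per campaign, cut at about 16% in these data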;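 note: 0% = DMSO wells and 100% = 60 µM geldanamycin wells; inhibitors lower the luminescence because luciferase stays unfolded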
SENP8 block-2: SENP8 protease inhibition | Q96LD8 | inhibition, % at 10 µM | purified SENP8, Z-RLRGG-aminoluciferin cleavage, luminescence | hit rate 1.2% among 330,000; in the data active = inhibition above about 50%
SENP6 block: SENP6 protease inhibition; inhibition, % at 10 µM; hit rate 1.8% among 330,000; Recombinant SENP6 catalytic domain, aminoluciferin luminescence;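 active = inhibition above about 50% at the single tested dose, limit read from the data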;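 note: plate controls were DMSO wells with enzyme for no effect and DMSO wells lacking enzyme for full effect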
SENP7 inh: blocks the human protease SENP7; recombinant SENP7, Z-RLRGG-aminoluciferin luminescence, 40 min; Q9BQF6; inhibition, % at 5 µM; AID 434973; hit rate 1.5% among 330,000;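 active = inhibition above about 50% at the single test dose, limit read from the data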;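 note: plate controls were DMSO with enzyme for no effect and no enzyme buffer wells for full effect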
Target sequence (Q9BQF6 706-1050 limits assumed): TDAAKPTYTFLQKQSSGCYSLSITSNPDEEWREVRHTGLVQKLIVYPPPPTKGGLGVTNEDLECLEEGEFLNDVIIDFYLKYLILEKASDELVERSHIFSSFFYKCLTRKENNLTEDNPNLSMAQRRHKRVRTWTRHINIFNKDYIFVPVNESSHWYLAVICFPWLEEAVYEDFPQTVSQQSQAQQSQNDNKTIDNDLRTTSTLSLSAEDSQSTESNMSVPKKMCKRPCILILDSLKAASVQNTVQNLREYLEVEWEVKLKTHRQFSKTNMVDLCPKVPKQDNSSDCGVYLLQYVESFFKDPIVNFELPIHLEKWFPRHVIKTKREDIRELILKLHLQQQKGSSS
SENP1 inh: blocks the human SENP1 SUMO protease catalytic domain | Q9P0U3 | inhibition, % at 10 µM | recombinant SENP1 catalytic domain, CyPet-SUMO1-YPet FRET cleavage | hit rate 0.21% among 360,000 | AID 624204;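 active = inhibition at least 30% at 10 µM, raw YFP signal under a set limit, fluorescence ratio 0.5 to 1.5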;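 note: 0% = enzyme with DMSO and 100% = no enzyme wells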
Target sequence (Q9P0U3 419-644 limits assumed): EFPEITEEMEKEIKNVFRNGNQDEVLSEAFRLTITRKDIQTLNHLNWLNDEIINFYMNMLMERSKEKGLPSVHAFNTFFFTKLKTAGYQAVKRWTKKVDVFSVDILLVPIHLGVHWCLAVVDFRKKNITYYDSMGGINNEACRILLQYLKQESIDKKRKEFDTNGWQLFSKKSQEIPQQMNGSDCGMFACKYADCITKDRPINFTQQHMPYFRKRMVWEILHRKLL
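System: Recombinant human SENP1 catalytic domain, His6-tagged | Incubation: Enzyme reaction for 50 min at room temperature, dark | Medium: Tris pH 8 with BME, BSA, NP40 and catalase | Also added: 25 nM SUMO1 FRET substrate | Compound: 10 µM single point, 0.5% DMSO | Measured by: FRET fluorescence in CFP and YFP emission channels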
SENP8 confirm: confirmation of human SENP8 protease inhibitors; shares compounds with SENP7 inh; Recombinant SENP8, Z-RLRGG-aminoluciferin luminescence, 60 min; inhibition, % at 12.5 µM; hit rate 40% among 6,200;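 active = mean inhibition across replicates above about 50%, limit read from the data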
SENP6 conf: confirmation of human SENP6 protease inhibitors; shares compounds with SENP7 inh; recombinant SENP6, Z-RLRGG-aminoluciferin luminescence; inhibition, % at 12.5 µM; hit rate 58% among 6,200
SENP7 conf: human SENP7 inhibition, confirmed. shares compounds with SENP7 inh. recombinant SENP7, Z-RLRGG-aminoluciferin luminescence, 40 min. inhibition, % at 12.5 µM. hit rate 69% among 6,200. AID 488917
Casp3 select: selectivity test for SENP inhibitors: human caspase-3 inhibition. inhibition, % at 12.5 µM. hit rate 60% among 6,200. shares compounds with SENP7 inh. purified caspase-3, Z-DEVD-aminoluciferin luminescence, 60 min;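 active = mean inhibition above about 50%, limit read from the data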;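 note: plate controls were enzyme with DMSO for no effect and wells without caspase-3 for full effect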
Luc interf: counter-screen for SENP inhibitors: luminescence interference | shares compounds with SENP7 inh | Pre-incubated SENP8/Z-RLRGG-aminoluciferin, luciferase luminescence interference | inhibition, % at 12.5 µM | hit rate 39% among 6,200 | AID 488919;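 active = mean inhibition above about 50% when retested at one dose, limit read from the data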;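 note: plate controls were DMSO wells with completed reaction for no effect and substrate without enzyme for full effect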
Active calls of the source: *; nt = no result given. Sampled rows, rich in hits. Any-hit rate of the full collection: about 2.9%.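 Rule for the calls, unless noted: active = mean inhibition above about 50% in the one-dose retest (limit read from the data); inactive = the rest.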

SMILES	SENP8 block-1	HSP90 refold inh	SENP8 block-2	SENP6 block	SENP7 inh	SENP1 inh	SENP8 confirm	SENP6 conf	SENP7 conf	Casp3 select	Luc interf
CCc1ccc(NC(=O)c2noc3c2CCCCC3)cc1	13	3	-19	-7	4	-2	nt	nt	nt	nt	nt
CC(C)CN1C(=O)C(=O)N(CC(=O)c2ccc3c(c2)CCCC3)C1=O	2	nt	5	-12	-9	0	nt	nt	nt	nt	nt
O=S(=O)(c1cccc(-c2nc3n(n2)Cc2ccccc2-3)c1)N1CCCC1	10	0	-13	-2	-9	1	nt	nt	nt	nt	nt
O=C(c1ccc(F)cc1)N1CCN(c2cc(=O)[nH]nc2-c2ccccc2)CC1	10	-1	-2	2	-4	0	nt	nt	nt	nt	nt
CCC(C(=O)Nc1ccc([N+](=O)[O-])cn1)c1ccccc1 (stereo not given)	-9	1	-5	6	0	1	nt	nt	nt	nt	nt
CCCN1C2CCCC1CC(NC(=O)c1cc(OC)c(OC)c(OC)c1)C2 (stereo not given)	12	0	2	-6	6	0	nt	nt	nt	nt	nt
O=C1NC2NC(=O)N(C(Cc3ccccc3)C(=O)O)C2N1 (stereo not given)	17	0	2	60*	5	4	-26	-24	-11	-6	-8
C/C(=N\NC(=O)C1=NNC(=O)C1C)c1cccs1 (stereo not given)	13	5	9	20	37	0	nt	nt	nt	nt	nt
Cc1cc(/C=N/NC(=O)c2cccc([N+](=O)[O-])c2)c(C)n1-c1ccccc1	13	0	-6	-6	-19	1	nt	nt	nt	nt	nt
O=C(COC(=O)[C@@H]1CC(O)CN1S(=O)(=O)c1ccc2c(c1)OCCO2)NCc1ccc(F)cc1 (stereo not given in full)	0	3	-7	-14	-7	-3	nt	nt	nt	nt	nt
Nc1nccc(/C=C/c2ccc(Cl)cc2)n1	-443	-5	75*	80*	75*	2	74*	85*	94*	79*	45
CC(C)(C)c1ccc(C(=O)N2[C@H](COCc3ccccc3)C=CS2(=O)=O)cc1	12	nt	nt	nt	nt	3	nt	nt	nt	nt	nt
Cc1ccc(NC2=Nc3ccccc3CC2)cc1	12	16	43	52*	37	-1	64*	61*	88*	84*	42
COc1nc(Nc2ccc(OC)c(Cl)c2)nc(OC)n1	20	2	-10	-16	-1	1	nt	nt	nt	nt	nt
CC(=O)c1ccc(S(=O)(=O)NCc2ccc(C(=O)NCC(c3ccccc3)N(C)C)cc2)cc1 (stereo not given)	-16	1	-3	-6	-5	-2	nt	nt	nt	nt	nt
Cc1ccc(N=Nc2c(N)n(-c3ccccc3)[nH]c2=O)cc1	33	1	54*	76*	82*	2	28	20	25	20	14
O=C(O)c1ccccc1-c1ccccc1C(=O)Nc1ccc(-c2nc3cc(Cl)ccc3o2)cc1	-396	7	20	25	13	-1	nt	nt	nt	nt	nt
COc1ccc2c(c1)CCc1c(C(=O)NC3CCCCC3)noc1-2	16	-2	0	33	86*	1	-24	-11	0	4	-3
O=S(=O)(Nc1nc(-c2sccc2Cl)cs1)c1cc(Cl)ccc1Cl	37	1	10	74*	3	4	9	15	5	6	11
CCc1nc2ccc(C(=O)N3CCN(C(C)=O)CC3)cn2c1N(C)C(=O)c1cccc(OC)c1	7	nt	nt	nt	nt	0	nt	nt	nt	nt	nt
COc1ccc(-n2c(=O)c3ccccc3n(CC(=O)NC3CCCCC3)c2=O)cc1	11	-1	2	8	4	-2	nt	nt	nt	nt	nt
Cc1cccc(/C=N\N=C\c2cccc(C)c2)c1	23	-5	17	63*	51*	0	19	54*	81*	38	36
COc1cccc(NC(=O)Nc2ccc3c(c2)nc(C)n3C)c1	8	8	78*	91*	90*	0	86*	85*	98*	94*	86*
O=C(c1cc(-c2cccc(O)c2)on1)N1CCCCC1	4	12	61*	-8	68*	2	7	67*	91*	78*	73*
Cc1ccc(CSc2nnc(-c3ccc4c(c3)OCO4)o2)cc1	6	3	-7	10	5	1	nt	nt	nt	nt	nt
SMILES	SENP8 block-1	HSP90 refold inh	SENP8 block-2	SENP6 block	SENP7 inh	SENP1 inh	SENP8 confirm	SENP6 conf	SENP7 conf	Casp3 select	Luc interf
O=[N+]([O-])c1ccc2cn(-c3ccccc3)nc2c1	21	1	60*	14	81*	3	34	70*	92*	69*	44
CC(=O)NC(c1cccc(F)c1)c1nc(-c2ccoc2)cs1 (stereo not given)	1	nt	nt	nt	nt	-2	nt	nt	nt	nt	nt
CC1=NN(C(N)=S)C(=O)C1N=Nc1ccc(Br)cc1 (stereo not given)	36	7	92*	96*	74*	4	26	40	27	40	23
Cc1cccc2[nH]c(CCNC(=O)C3CCC(=O)N(CCc4cccc(F)c4)C3)nc12 (stereo not given)	12	-6	-5	-12	7	-2	nt	nt	nt	nt	nt
CCOc1ccc(NC(=O)n2ncc3c(C)cccc32)cc1	22	-7	81*	64*	91*	0	-4	3	6	10	-3
O=C(Nc1nc(-c2ccccn2)cs1)c1cc2ccccc2o1	-126	7	0	-1	-1	-16	nt	nt	nt	nt	nt
CN(C)c1ccc(/C=C/C(=O)c2ccccc2O)cc1	14	6	86*	92*	89*	57	18	27	14	8	-2
O=C(Nc1ccc(NC(=O)c2cccs2)c(Cl)c1)c1cccs1	3	0	50	63*	53*	1	48	51*	80*	48	46
COc1cccc(NC(=O)c2ccc3nc(C)sc3c2)c1	16	-8	72*	91*	89*	1	80*	81*	95*	87*	84*
COc1ccc(COC(=O)C2CCN(C(=O)c3ccc(Cl)cc3)CC2)cc1F	14	nt	-2	4	-2	0	nt	nt	nt	nt	nt
O=C(Nc1scc(-c2ccccc2)c1C(=O)O)c1ccc(F)cc1	-77	14	92*	91*	71*	-1	93*	94*	102*	96*	92*
O=C1NC(=O)/C(=C/c2ccc(-c3cc(C(=O)O)ccc3Cl)o2)S1	-327	0	9	23	20	-100	nt	nt	nt	nt	nt

From PubChem
